TRPML3 agonist = agonists of human TRPML3 channel; HEK293 TRPML3-YFP, Fluo-8 calcium fluorescence; 100% = the carbachol control signal; activation, % at 3 µM; AID 1448; Q8TDD5; 220,000 tested, 0.29% active;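 active means activation above its plate's cutoff, the mean activation of the plate's test wells plus 3 SD, cut at about 12% in these data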;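 further: 0% = DMSO only wells and 100% = carbachol wells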
Target sequence (Q8TDD5 whole entry, looked up): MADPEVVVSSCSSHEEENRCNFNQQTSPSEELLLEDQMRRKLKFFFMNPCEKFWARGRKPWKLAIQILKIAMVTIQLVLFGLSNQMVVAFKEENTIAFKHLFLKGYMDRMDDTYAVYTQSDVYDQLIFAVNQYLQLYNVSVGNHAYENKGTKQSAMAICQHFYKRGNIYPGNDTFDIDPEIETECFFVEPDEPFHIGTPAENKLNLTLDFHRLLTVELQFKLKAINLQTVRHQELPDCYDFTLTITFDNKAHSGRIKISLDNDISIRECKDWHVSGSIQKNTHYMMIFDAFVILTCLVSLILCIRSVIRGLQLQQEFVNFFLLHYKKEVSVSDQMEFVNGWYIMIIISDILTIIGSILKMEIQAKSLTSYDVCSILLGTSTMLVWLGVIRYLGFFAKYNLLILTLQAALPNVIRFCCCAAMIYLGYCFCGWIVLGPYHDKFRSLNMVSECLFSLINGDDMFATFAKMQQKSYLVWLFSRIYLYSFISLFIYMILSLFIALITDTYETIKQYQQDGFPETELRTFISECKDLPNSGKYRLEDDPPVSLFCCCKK
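Material: TRPML3-YFP stable HEK293 cells | Dosing: One concentration, 3 µM nominal, 0.3% DMSO | Timing: 125 s total fluorescence read per well | Technique: Fluo-8 calcium dye fluorescence, ex 470-495, em 515-575 nm | Measure: Percent activation from peak-to-basal fluorescence ratio, scaled between DMSO and carbachol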
CRFBP-R2 block = blocks CRF-induced signaling of the CRF-BP/CRF-R2 complex | 350,000 tested, 0.59% active | inhibition, % at 11.8 µM | HEK293 CRF-R2/CRF-BP, CRF-induced calcium fluorescence;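 active means inhibition of the ligand-induced calcium signal above about 50% at the single tested concentration, limit read from the data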
VIM-2 inhibitor = blocks Pseudomonas aeruginosa VIM-2 metallo-beta-lactamase | AID 1527 | 290,000 tested, 0.89% active | purified VIM-2, nitrocefin hydrolysis, epi-absorbance fluorescence | inhibition, % at 5.6 µM;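 active means inhibition above the mean of all tested compounds plus 3 SD, cutoff set per screening run, cut at about 7.5% in these data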;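 further: red hydrolysis product quenches plate fluorescence so inhibitors raise well fluorescence; 0% = enzyme with DMSO and 100% = DMSO without enzyme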
zfTRPN1 agonist = zebrafish TRPN1 (NompC) channel agonism; AID 1424; 220,000 tested, 0.18% active; activation, % at 3 µM; HEK293 zebrafish TRPN1-YFP, Fluo-8 calcium fluorescence; 100% = response to 87 µM carbachol;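 active means activation above its plate's cutoff, the mean activation of test wells on that plate plus 3 SD, cut at about 19% in these data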;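 further: 0% = DMSO alone and 100% = 87 µM carbachol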
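Material – zebrafish TRPN1-YFP in HEK293 cells · Doses – 3 µM single point · Schedule – dye 1 h 37 °C plus 30 min RT · Signal – Fluo-8 calcium fluorescence, excitation 470-495 nm, emission 515-575 nm · Read-out – % activation versus carbachol response · Control set – carbachol high, DMSO low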
CRFR2-BP ag = CRF-BP/CRF-R2 complex agonism | HEK293 CRF-R2/CRF-BP, calcium dye fluorescence (FLIPR); percent of saturating CRF peptide response | activation, % at 13.2 µM | 350,000 tested, 0.46% active | AID 588473;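 active means activation of at least 50%, plus an integration ratio under a set limit after plate pattern correction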;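 further: plate controls were neutral control wells without compound for no effect and CRF at EC100 for full effect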
IMP-1 inh-1 = blocks Pseudomonas aeruginosa IMP-1 metallo-beta-lactamase | purified IMP-1, nitrocefin hydrolysis, epi-absorbance fluorescence | inhibition, % at 5.6 µM | 290,000 tested, 0.45% active | AID 1556;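 active means inhibition above the mean plus 3 SD of all compounds in the same screening run, cut at about 4.5% in these data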;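 further: 0% = IMP-1 with DMSO and 100% = DMSO wells lacking enzyme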
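system = purified recombinant IMP-1 beta-lactamase | amount = 0.2 nM IMP-1, as dispensed | medium = HEPES buffer pH 7.1 with ZnSO4 and Brij 35 | times = 25 °C, 15 min preincubation, 25 min reaction | detection = plate fluorescence quenching by hydrolysis product, ex 480/em 530 nm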
IMP-1 inh-2 = IMP-1 inhibition, counter-screen for VIM-2 inhibitors; shares compounds with VIM-2 inhibitor; purified IMP-1, nitrocefin hydrolysis, epi-absorbance fluorescence; inhibition, % at 5.6 µM; 1,300 tested, under 10 active; call rule not given here;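 further: 0% = enzyme with vehicle and 100% = vehicle without enzyme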
VIM-2 FRET inh = counter-screen for VIM-2 inhibitors: epi-absorbance artifacts via FRET; shares compounds with VIM-2 inhibitor; purified VIM-2, CCF2 FRET substrate hydrolysis; inhibition, % at 5.6 µM; 1,300 tested, 23% active; AID 1857;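 active means inhibition above the mean of all tested compounds plus 3 SD, cut at about 19% in these data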;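 further: 0% = VIM-2 plus DMSO and 100% = no enzyme wells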
TEM-1 inh = blocks E. coli TEM-1 beta-lactamase in VIM-2 selectivity screen. shares compounds with VIM-2 inhibitor. Purified TEM-1, nitrocefin hydrolysis, epi-absorbance fluorescence. inhibition, % at 5.6 µM. 1,300 tested, 3% active. AID 1866;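 active means inhibition above that campaign's mean inhibition plus 3 SD, cut at about 0.46% in these data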;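 further: 0% = TEM-1 with DMSO and 100% = TEM-1 with 100 µM potassium clavulanate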
Target sequence (P62593 whole entry, looked up): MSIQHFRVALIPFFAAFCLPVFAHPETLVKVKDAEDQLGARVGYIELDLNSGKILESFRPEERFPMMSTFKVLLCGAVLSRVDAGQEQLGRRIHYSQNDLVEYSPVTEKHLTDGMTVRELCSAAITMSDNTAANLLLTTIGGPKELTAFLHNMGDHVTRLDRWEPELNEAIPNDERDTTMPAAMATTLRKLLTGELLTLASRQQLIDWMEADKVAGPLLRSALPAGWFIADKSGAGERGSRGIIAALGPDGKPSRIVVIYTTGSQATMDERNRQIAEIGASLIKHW
VIM-2 confirm 2 = confirmation of P. aeruginosa VIM-2 metallo-beta-lactamase inhibitors. shares compounds with VIM-2 inhibitor. purified VIM-2, nitrocefin hydrolysis, epi-absorbance. inhibition, % at 5.6 µM. 1,300 tested, 96% active. AID 2187;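 active means inhibition of the VIM-2 beta-lactamase enzyme above about 11% from the earlier first-round screen, limit read from the data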;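 further: 0% = VIM-2 with DMSO and 100% = buffer wells without enzyme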
The depositor's hits bear a star; / = no result shown. A selection: hits, their analogues and other compounds. The true share with any hit is near 2.1%.

SMILES | TRPML3 agonist | CRFBP-R2 block | VIM-2 inhibitor | zfTRPN1 agonist | CRFR2-BP ag | IMP-1 inh-1 | IMP-1 inh-2 | VIM-2 FRET inh | TEM-1 inh | VIM-2 confirm 2
COc1cc(NC(=O)C2CC(c3ccccc3O)=NO2)cc(OC)c1OC (stereo not drawn) | / | -5 | / | / | -1 | / | / | / | / | /
Cc1cc(NCCCn2ccnc2)n2nc(C)c(-c3ccccc3)c2n1 | 0 | -10 | 68* | -1 | -6 | -3 | -4 | -15 | -7 | 79*
O=C(Nc1ccc(N2CCN(Cc3ccccc3)CC2)cc1)c1ncn[nH]1 | 1 | 6 | 13* | 2 | -1 | -1 | -4 | -1 | -6 | 25*
CCN(CC)c1ccc(-c2nn3c(-c4ccccc4OC)nnc3s2)cc1 | -2 | 14 | 13* | -3 | -4 | -4 | -4 | -9 | -8 | 1
CSc1nsc(SC)c1C(=O)N1CCN(S(=O)(=O)c2ccc(C)cc2)C1C (stereo not drawn) | 0 | -2 | -1 | -2 | 0 | -2 | / | / | / | /
COc1ccc(OC)c(NC(=O)CSc2nc(N3CCOCC3)nc(N3CCOCC3)n2)c1 | / | -10 | -3 | / | 1 | -3 | / | / | / | /
O=C(CN(CC1CCCO1)C(=O)CCC(=O)Nc1ccccn1)NCC1CCCO1 (stereo not drawn) | 0 | -22 | -3 | 2 | 0 | -4 | / | / | / | /
[O-][n+]1c2ccccc2cc2ccccc21 | / | -3 | / | / | 4 | / | / | / | / | /
Cc1c(OC(C)C(=O)NCc2ccncc2)ccc2c3c(c(=O)oc12)CCC3 (stereo not drawn) | / | 6 | 23* | / | 1 | -1 | -2 | -5 | -11 | 36*
CCN(CC)CCCNc1cc(C(F)(F)F)c(C#N)c2nc3ccccc3n12 | / | 20 | 29* | / | 5 | -1 | -2 | -5 | -2 | 41*
COc1ccc(/C=C/C(=O)OC(C)CN2CCCCC2)cc1 (stereo not drawn) | / | -2 | -1 | / | -1 | -5 | / | / | / | /
CC(=O)c1c2c3c(cccc3n(C)c1=O)C(=O)c1ccccc1-2 | / | -4 | 22* | / | 9 | 3 | -2 | -3 | -4 | 30*
Cc1ccc(S(=O)(=O)c2cn(C)c3cc(N4CCN(C)CC4)c(F)cc3c2=O)cc1 | / | -8 | 3 | / | 0 | -6 | / | / | / | /
CN1C(=O)CN(CCN2CC(=O)N(C)C(=O)C2)CC1=O | / | -13 | / | / | 0 | / | / | / | / | /
COC(=O)Cn1c(C)c(/C=C/c2cc[n+](C)cc2)c2ccccc21 | / | -6 | 5 | / | 39 | 1 | / | / | / | /
Cc1noc(C)c1COC(=O)c1ccc(F)c(S(=O)(=O)N2CCOCC2)c1 | / | 7 | / | / | 0 | / | / | / | / | /
O=C1SCCC1NS(=O)(=O)c1ccc([N+](=O)[O-])cc1 (stereo not drawn) | / | 7 | -5 | / | 2 | 0 | / | / | / | /
CCCCn1c2ccccc2c2nnc(SCCN3CCCCC3)nc21 | / | -20 | 13* | / | -3 | -3 | -3 | -6 | -7 | 19*
NS(=O)(=O)c1ccc(CCNC(=O)COc2ccc3c4c(c(=O)oc3c2)CCC4)cc1 | / | 6 | 19* | / | -1 | -3 | -3 | -4 | -8 | 28*
COc1cc(/C=N/NC(=O)c2ccncc2)ccc1OC(C)=O | / | 2 | -1 | / | -1 | -4 | / | / | / | /
Clc1ccc(-c2ccc(CNCc3ccccn3)o2)cc1 | / | -4 | 24* | / | -2 | -2 | -3 | -19 | -6 | 42*
CN1CCN(c2ccc(NC(=S)NC(=O)/C=C/c3ccco3)cc2)CC1 | / | -14 | 50* | / | -3 | 1 | 0 | -3 | -2 | 67*
COc1ccc(CC(=O)Nc2nnc(SCC(=O)NCc3ccco3)s2)cc1OC | 0 | 6 | -2 | 1 | -2 | -3 | / | / | / | /
CCOCC(=O)Nc1cc(C(=O)Nc2cc(C)cc(C)c2)ccc1Cl | 1 | / | -4 | 1 | / | -3 | / | / | / | /
CC(=O)N1CCc2c(sc(NC(=O)C3CC3)c2-c2nc3ccccc3s2)C1 | 0 | -4 | 1 | 1 | 17 | -4 | / | / | / | /
SMILES | TRPML3 agonist | CRFBP-R2 block | VIM-2 inhibitor | zfTRPN1 agonist | CRFR2-BP ag | IMP-1 inh-1 | IMP-1 inh-2 | VIM-2 FRET inh | TEM-1 inh | VIM-2 confirm 2
O=C(O)c1ccccc1C(=O)c1ccc(Oc2ccccc2)cc1 | 0 | -6 | 22* | 1 | 1 | -1 | -4 | 44* | -4 | 24*
Cc1ccc(C(=O)OC(C)CN2CCN(C)CC2)cc1 (stereo not drawn) | 0 | 13 | 0 | 0 | 1 | -1 | / | / | / | /
O=C(CSc1ccc2nnc(CCNC(=O)c3ccc(F)cc3)n2n1)NCc1ccco1 | / | -3 | -3 | / | 2 | -1 | / | / | / | /
Cn1c(N)c(C(=O)c2cc(-c3ccccn3)nc3ccccc23)c(=O)[nH]c1=O | 0 | 9 | 38* | 1 | 1 | -15 | -6 | -14 | -7 | 42*
Cc1nn2c(-c3ccc(S(=O)(=O)N4CCN(C)CC4)o3)nnc2c2ccccc12 | / | 0 | 24* | / | 1 | -1 | -1 | 4 | -5 | 34*
CCN(CC(=O)Nc1ccc2c(c1)OCCO2)C(=O)COc1ccc(C(C)=O)cc1 | / | 4 | / | / | -1 | / | / | / | / | /
Cc1ccc(S(=O)(=O)N2CCN(C(=O)C(Cc3ccccc3)NC(=O)c3ccccc3)CC2)cc1 (stereo not drawn) | / | -4 | / | / | 0 | / | / | / | / | /
COc1ccc(/C=N/NC(=S)Nc2cccc(C(=O)O)c2)cc1OC | 1 | 32 | 13* | 1 | -2 | -3 | -2 | 5 | -3 | 5
Cc1ccc(C(=O)N2CCC(C)CC2)cc1NC1=NC2CS(=O)(=O)CC2S1 (stereo not drawn) | / | 13 | -3 | / | 3 | -5 | / | / | / | /
Cc1cc(NCCCn2ccnc2)n2nc(C)c(-c3ccc(Cl)cc3)c2n1 | 0 | -1 | 50* | -2 | 0 | 0 | -2 | -22 | -6 | 60*
COc1ccccc1C(=O)Nc1ccnn1C1CCN(Cc2cnn(C)c2C)CC1 | / | -3 | 57* | / | 1 | 0 | -4 | 1 | -6 | 0
COc1cccc(C(=O)Nc2nnc(SCC(=O)NC3CCCC3)s2)c1 | / | -6 | 6 | / | -1 | -3 | / | / | / | /
O=C(COc1ccccc1)N1CCN(C(=O)c2ccccc2F)CC1 | / | -5 | -1 | / | 0 | 0 | / | / | / | /
CCN(CC)C(=O)CSc1nc2ccc(NC(=O)CSc3nccn3C)cc2s1 | 1 | 6 | 21* | 2 | 0 | -3 | -3 | 52* | -7 | 36*
COc1cnc(-c2ccccn2)nc1Oc1ccccc1Cl | 0 | 8 | 17* | -1 | 1 | -2 | -4 | -26 | -4 | 46*
Cc1c(Cl)ccc2c(C(=O)Nc3cc(C(C)(C)C)on3)cc(-c3ccccn3)nc12 | / | -13 | -3 | / | 2 | -4 | / | / | / | /
